# Results reported in ChEMBL document CHEMBL4689842, “EUbOPEN Chemogenomics Library wave 1” (2021).
# System: HEK-293T
# Test: Multiplex assay against HEK293T;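 for Population Tubulin-Different-Phenotype (%): share of the cells with healthy nuclei that show this phenotype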
# Format: toxicity, cell-based
# Conditions: human
# Procedure, shortened: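 Live cells were stained at seeding with Hoechst33342, BioTracker Green Microtubule Cytoskeleton Dye, MitoTracker Red and Annexin V Alexa Fluor 680, then imaged on a CQ1 microscope at 37°C and 5% CO2 after compound addition. CellPathfinder machine-learning gating split cells into Hoechst high-intensity objects or normal cells. Normal cells were split into healthy, pyknosed or fragmented nuclei, and pyknosed cells into mitotic or apoptotic. Tubulin, mitochondrial-mass and membrane-permeability phenotypes are per cents of healthy-nucleus cells.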
# [1] = 12 h, 1 µM, compound concentration 1 uM, replicate 1
# [2] = 12 h, 1 µM, compound concentration 1 uM, replicate 2
# [3] = 12 h, 10 µM, compound concentration 10 uM, replicate 1
# [4] = 12 h, 10 µM, compound concentration 10 uM, replicate 2
# [5] = 24 h, 1 µM, compound concentration 1 uM, replicate 1
# [6] = 24 h, 1 µM, compound concentration 1 uM, replicate 2
# [7] = 24 h, 10 µM, compound concentration 10 uM, replicate 1
# [8] = 24 h, 10 µM, compound concentration 10 uM, replicate 2
smiles,measurement,setting,value
NC(=O)c1cccc(-c2cc(Nc3ccc(OC(F)(F)F)cc3)ncn2)c1,Population Apoptotic (%),[1],23%
same,Population Fragmented Nuclei (%),[1],12%
same,Population Healthy Nuclei (%),[1],75%
same,Population Hoechst High Intensity Objects (%),[1],7%
same,Population Membrane Permeable-Phenotype (%),[1],4%
same,Population Mitochondria Different-Phenotype (%),[1],5%
same,Population Mitotic Cells (%),[1],76%
same,Population Normal (%),[1],92%
same,Population Pyknosed Nuclei (%),[1],12%
same,Population Tubulin-Different-Phenotype (%),[1],3%
same,Total Cell Count,[1],801
same,Population Apoptotic (%),[2],9%
same,Population Fragmented Nuclei (%),[2],7%
same,Population Healthy Nuclei (%),[2],88%
same,Population Hoechst High Intensity Objects (%),[2],1%
same,Population Membrane Permeable-Phenotype (%),[2],0%
same,Population Mitochondria Different-Phenotype (%),[2],10%
same,Population Mitotic Cells (%),[2],90%
same,Population Normal (%),[2],98%
same,Population Pyknosed Nuclei (%),[2],4%
same,Population Tubulin-Different-Phenotype (%),[2],5%
same,Total Cell Count,[2],1607
same,Population Apoptotic (%),[3],18%
same,Population Fragmented Nuclei (%),[3],15%
same,Population Healthy Nuclei (%),[3],54%
same,Population Hoechst High Intensity Objects (%),[3],17%
same,Population Membrane Permeable-Phenotype (%),[3],4%
same,Population Mitochondria Different-Phenotype (%),[3],4%
same,Population Mitotic Cells (%),[3],81%
same,Population Normal (%),[3],82%
same,Population Pyknosed Nuclei (%),[3],29%
same,Population Tubulin-Different-Phenotype (%),[3],4%
same,Total Cell Count,[3],597
same,Population Apoptotic (%),[4],24%
same,Population Fragmented Nuclei (%),[4],4%
same,Population Healthy Nuclei (%),[4],89%
same,Population Hoechst High Intensity Objects (%),[4],2%
same,Population Membrane Permeable-Phenotype (%),[4],0%
same,Population Mitochondria Different-Phenotype (%),[4],14%
same,Population Mitotic Cells (%),[4],75%
same,Population Normal (%),[4],97%
same,Population Pyknosed Nuclei (%),[4],6%
same,Population Tubulin-Different-Phenotype (%),[4],6%
same,Total Cell Count,[4],1186
same,Population Apoptotic (%),[5],22%
same,Population Fragmented Nuclei (%),[5],12%
same,Population Healthy Nuclei (%),[5],81%
same,Population Hoechst High Intensity Objects (%),[5],4%
same,Population Membrane Permeable-Phenotype (%),[5],7%
same,Population Mitochondria Different-Phenotype (%),[5],3%
same,Population Mitotic Cells (%),[5],77%
same,Population Normal (%),[5],95%
same,Population Pyknosed Nuclei (%),[5],5%
same,Population Tubulin-Different-Phenotype (%),[5],4%
same,Total Cell Count,[5],1111
same,Population Apoptotic (%),[6],3%
same,Population Fragmented Nuclei (%),[6],23%
same,Population Healthy Nuclei (%),[6],74%
same,Population Hoechst High Intensity Objects (%),[6],3%
same,Population Membrane Permeable-Phenotype (%),[6],4%
same,Population Mitochondria Different-Phenotype (%),[6],2%
same,Population Mitotic Cells (%),[6],96%
same,Population Normal (%),[6],96%
same,Population Pyknosed Nuclei (%),[6],2%
same,Population Tubulin-Different-Phenotype (%),[6],6%
same,Total Cell Count,[6],2709
same,Population Apoptotic (%),[7],17%
same,Population Fragmented Nuclei (%),[7],16%
same,Population Healthy Nuclei (%),[7],66%
same,Population Hoechst High Intensity Objects (%),[7],11%
same,Population Membrane Permeable-Phenotype (%),[7],3%
same,Population Mitochondria Different-Phenotype (%),[7],4%
same,Population Mitotic Cells (%),[7],82%
same,Population Normal (%),[7],88%
same,Population Pyknosed Nuclei (%),[7],17%
same,Population Tubulin-Different-Phenotype (%),[7],6%
same,Total Cell Count,[7],593
same,Population Apoptotic (%),[8],4%
same,Population Fragmented Nuclei (%),[8],9%
same,Population Healthy Nuclei (%),[8],85%
same,Population Hoechst High Intensity Objects (%),[8],3%
same,Population Membrane Permeable-Phenotype (%),[8],1%
same,Population Mitochondria Different-Phenotype (%),[8],6%
same,Population Mitotic Cells (%),[8],95%
same,Population Normal (%),[8],96%
same,Population Pyknosed Nuclei (%),[8],4%
same,Population Tubulin-Different-Phenotype (%),[8],11%
same,Total Cell Count,[8],1486
